# The list is not random: actives were taken first. Their share in the collection is about 2.6%.
# PG9 Ab binder: small molecules binding HIV-1 gp120 antibody PG9; TR-FRET gp120-PG9 antibody binding; inhibition, % at 6.7 µM; hit rate 0.43% among 360,000; AID 624416; in the data active means inhibition above about 8.5%
# NR1D1 modulator: Rev-erb alpha (human) modulation | Rev-erbα–FITC-DNA binding, fluorescence polarization, 90 min | activity, % at 10 µM | hit rate 0.79% among 370,000 | AID 1259318;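 active means activity above about 14%, limit read from the data; passing the limit was not always enough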;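 further: 0% = DMSO wells with 35 nM protein and 100% = DMSO wells with 750 nM protein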
# Target sequence (P20393 whole entry, looked up): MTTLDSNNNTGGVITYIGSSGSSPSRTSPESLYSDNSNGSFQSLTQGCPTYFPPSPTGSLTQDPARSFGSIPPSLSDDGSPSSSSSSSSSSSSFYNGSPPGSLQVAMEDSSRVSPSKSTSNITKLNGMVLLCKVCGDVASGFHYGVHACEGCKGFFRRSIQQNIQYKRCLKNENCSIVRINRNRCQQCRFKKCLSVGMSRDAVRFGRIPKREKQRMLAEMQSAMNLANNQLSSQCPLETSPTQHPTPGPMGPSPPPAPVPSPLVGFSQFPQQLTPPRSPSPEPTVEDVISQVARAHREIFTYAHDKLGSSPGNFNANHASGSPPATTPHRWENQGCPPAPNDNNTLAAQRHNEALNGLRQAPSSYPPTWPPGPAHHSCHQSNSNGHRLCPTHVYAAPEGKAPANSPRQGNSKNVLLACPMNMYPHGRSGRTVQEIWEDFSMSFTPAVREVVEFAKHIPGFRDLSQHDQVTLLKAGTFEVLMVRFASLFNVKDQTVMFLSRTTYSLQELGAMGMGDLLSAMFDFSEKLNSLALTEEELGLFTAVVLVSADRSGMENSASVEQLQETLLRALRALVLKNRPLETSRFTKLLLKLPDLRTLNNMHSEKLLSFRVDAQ
# NR2E3 ag-1: activates human photoreceptor nuclear receptor NR2E3; GST-NR2E3/biotin-RetCOR TR-FRET, 1536-well; inhibition of corepressor binding, % at 4.78 µM; hit rate 0.12% among 320,000; AID 2300;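 active means percent inhibition above the cutoff of mean plus 3 SD of all tested compounds, set per screening campaign, cut at about 20% in these data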;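 further: 0% = DMSO wells and 100% = biotin wells as full block of FRET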
#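 System: GST-NR2E3 and biotin-RetCOR proteins; probe or stimulus: 7 nM biotin-RetCOR; doses: compound at 4.8 µM, single dose; schedule: Compound–protein incubation for 5 h at 4 °C; detection: time-resolved FRET; read-out: percent inhibition; controls: biotin wells as high control, 0.6% DMSO wells as low control; format: 1536-well plates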
# NR2E3 ag-2: activates human NR2E3 receptor. Q9Y5X4. CHO-S Gal4-NCOR/VP16-NR2E3 two-hybrid, luciferase. inhibition of corepressor binding, % at 3.98 µM. hit rate 0.35% among 360,000;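 active means inhibition above the mean of all tested compounds plus 3 SD, cut at about 70% in these data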;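 further: 0% = DMSO with NR2E3 transfected cells and 100% = cells lacking NR2E3 construct; higher means lower luciferase signal from less NR2E3 corepressor binding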
# rCAG RNA binder: binds r(CAG) RNA repeats; r(CAG) RNA repeat, TO-PRO-1 dye displacement fluorescence; AID 651821; inhibition, % at 3 µM; hit rate 1.3% among 370,000;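 active means inhibition above the plate cutoff, the mean of all test compounds on that plate plus 3 SD, cut at about 35% in these data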;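 further: 0% = DMSO alone and 100% = 100 µM mitoxantrone as full dye displacement; higher means more dye released from RNA so lower well fluorescence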
# rCAG binder conf: r(CAG) RNA repeat binding, confirmation; shares compounds with rCAG RNA binder; TO-PRO-1 dye displacement fluorescence; inhibition, % at 3 µM; hit rate 70% among 4,300;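 active means inhibition above a per-plate cutoff, the mean inhibition of sample wells plus 3 SD, cut at about 35% in these data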;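 further: loss of TO-PRO-1 fluorescence as compound displaces dye from 1x1 AA loop RNA; 0% = DMSO only wells and 100% = 100 µM mitoxantrone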
# DNA CAG counter: counter-screen for rCAG RNA binders: DNA CAG dye complex inhibitors; inhibition, % at 3 µM; d(CAG) DNA oligo TO-PRO-1 dye displacement, fluorescence; AID 652068; shares compounds with rCAG RNA binder; hit rate 94% among 4,300;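 active means inhibition above its plate's cutoff, the mean test-well inhibition plus 3 SD, cut at about 4.8% in these data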;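 further: 0% = DNA dye mix with DMSO and 100% = 100 µM mitoxantrone; hits displace the dye from DNA and so lower well fluorescence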
# dCAG dye DR: disrupts DNA CAG TO-PRO-1 complex in dose response; shares compounds with rCAG RNA binder; DNA CAG/GTC duplex TO-PRO-1 dye displacement fluorescence; IC50, µM; hit rate 20% among 250; AID 686960; in the data active means IC50 below about 10 µM
# Active calls of the source: *; i = inactive; . = not tested or not shown; ! = not active in a repeat.
SMILES,PG9 Ab binder,NR1D1 modulator,NR2E3 ag-1,NR2E3 ag-2,rCAG RNA binder,rCAG binder conf,DNA CAG counter,others
CC(=O)N1CCc2cc(S(=O)(=O)NC(CC(C)C)C(=O)N3CCCC3)ccc21 (stereo not given),-1,-4,2,-2,-1,.,.,
CCOc1ccc(/C(O)=C2/C(=O)C(=O)N(c3ncccn3)C2c2ccc(C)cc2)cc1 (stereo not given),1,3,-2,-24,8,.,.,
O=C(Nc1ccccc1)OCCN1CCOCC1,-1,8,.,-15,0,.,.,
CCn1c(CNC(=O)c2ccccc2F)cc2ccccc21,-1,-3,-1,-13,4,.,.,
COc1ncnc2c1ncn2CCCNCc1ccc2c(c1)OCO2,-4,2,.,-3,-1,.,.,
CCc1ccc(NC(=O)C(CC)Sc2nc3ccsc3c(=O)n2CCC(=O)O)cc1 (stereo not given),0,-4,0,-1,38*,23,4.4*,
O=C(NCCCN1CCCC1=O)c1ccc(Cl)c(S(=O)(=O)N2CCCCC2)c1,1,13,0,-7,-1,.,.,
O=C(NNC(=S)NCCc1ccccc1)c1ccc(Br)s1,-1,-5,4,-20,54*,47*,14*,dCAG dye DR=>30
O=c1cc(-c2c(O)c3ccccc3n(Cc3ccccc3)c2=O)[nH][nH]1,0,6,0,-43,47*,22,8.3*,
COC(=O)c1cn(NC(=O)C2CCC(C)CC2)c(=O)c2ccccc12 (stereo not given),0,5,-3,-19,1,.,.,
CCOc1cc(/C=C(\C(=O)O)c2ccc(S(=O)(=O)N3CCCC3)s2)ccc1OC,-1,-5,3,-1,9,.,.,
COc1ccc(CN(C)S(=O)(=O)c2nnc(NC(=O)c3ccccc3Br)s2)cc1,3,1,7,17,73*,52*,18*,
COc1ccc(-c2nn(-c3ccccc3)cc2C(=O)Nc2cccc(C(=O)O)c2)cc1[N+](=O)[O-],-1,2,-2,8,71*,61*,24*,
COc1ccc(Cc2nnc(SCC(=O)Nc3cc(Cl)ccc3OC)[nH]c2=O)cc1,-2,-5,2,-8,51*,50*,16*,
Nc1c(C(=O)O)sc2nc(-c3ccc(F)cc3)cc(-c3ccccc3)c12,1,5,7,-9,16,.,.,
COC(=O)C1=C(C)N(Cc2ccccc2C(F)(F)F)C(=NCc2ccc(C(F)(F)F)cc2)NC1c1cccc(Cl)c1 (stereo not given),0,-5,.,.,4,.,.,
N#Cc1c(NC(=O)c2cccc(S(=O)(=O)Nc3ccc(C(=O)O)cc3)c2)sc2c1CCCC2,-2,-4,2,7,61*,46*,17*,
CCc1c(C)nc(N)c(C#N)c1-c1ccccc1,1,9,-4,2,-2,.,.,
COc1cc(-c2cc(-c3ccccc3)nc(SCC(=O)O)c2C#N)cc(OC)c1OC,-2,-2,1,-5,41*,50*,17*,
CC1=C/C(=C(\c2cc(C)c(O)c(Br)c2)c2ccccc2S(=O)(=O)O)C=C(Br)C1=O,-74,-14,-51,-4,49*,33,9.3*,
N#Cc1c(SCC(=O)Nc2ccc(Cl)cc2Cl)sc2c(O)cc(=O)[nH]c12,0,-7,-2,-27,44*,27,13*,
CN1C2CC(OC(=O)[C@H](CO)c3ccccc3)C[C@H]1[C@H]1OC21 (stereo not given in full),.,-8,.,.,.,.,.,
O=c1cc(-c2ccc([N+](=O)[O-])cc2)nc2cc(-c3ccc(F)cc3)[nH]n12,0,-3,0,-40,35*,50*,15*,
COC(=O)c1cc(-c2cccc([N+](=O)[O-])c2)c2c(=O)n(C)c(=O)n(C)c2n1,-2,-3,0,-33,2,.,.,
CCOC(=O)C1=C(C)N=c2sc(=Cc3ccc(OCC(=O)O)cc3)c(=O)n2C1c1ccc(Cl)cc1 (stereo not given),-2,-1,.,-40,83*,59*,26*,
SMILES,PG9 Ab binder,NR1D1 modulator,NR2E3 ag-1,NR2E3 ag-2,rCAG RNA binder,rCAG binder conf,DNA CAG counter,others
Cc1ccccc1C(=O)Nc1ccc(C(=O)N2CCC[C@@H](O)c3cc(Cl)ccc32)c(C)c1,.,-3,.,.,.,.,.,
O=C(O)/C=C/c1ccc(S(=O)(=O)Nc2ccc(OCc3ccccc3)cc2)cc1,-2,1,0,-20,52*,30,6.8*,
CCCc1cc2c(-c3ccccc3)cc(=O)oc2cc1OCc1ccc(C(=O)O)o1,0,2,-4,33,57*,73*,27*,dCAG dye DR=i
COc1ccc(S(=O)(=O)Nc2cc(SCC(=O)O)c(O)c3ccccc23)cc1,-3,6,-4,6,38*,48*,18*,
O=C(CSc1nnc(-c2ccco2)c(-c2ccco2)n1)Nc1ccccc1,-2,-20,7,-61,60*,28,15*,
CCCc1nn2c(N)c(/C=C3\C=Nc4ccccc43)c(=O)nc2s1,0,4,0,9,51*!,49*,14*,
O=[N+]([O-])c1ccc(N/N=C/c2cccc(O)c2O)c(S(=O)(=O)N2CCOCC2)c1,-3,6,1,-13,35*,33,18*,
CCOC(=O)N1CCC(NC(=O)c2ccccc2C(=O)O)CC1,-2,-3,-1,-8,-2,.,.,
COc1ccc(C2CC(c3ccccc3)=NN2c2ccccc2)c(C(=O)O)c1OC (stereo not given),0,2,4,8,46*,59*,16*,
CC(C)CN1C(=O)c2ccc(C(=O)Nc3ccccc3C(=O)O)cc2C1=O,1,3,0,-102,56*,57*,18*,
CCC(CC)(CC(=O)Nc1cccc(/C=C/c2nc(C3CCC3)cs2)c1)C(=O)O,.,-2,.,.,46*,55*,18*,
CCc1ccc2nc(SCC(=O)Nc3ccccc3N3CCOCC3)c(C#N)cc2c1,2,8,-2,1,2,.,.,
COC(=O)[C@]12C[C@H](CC(=O)N3CCN(C(=O)C4CC4)CC3)C(=O)N(Cc3ccc4c(c3)OCO4)C1=C[C@H](COCc1ccccc1)O[C@@H]2C,1,-5,.,.,5,.,.,
COc1cc(C#Cc2c(-c3cncn3C)n(C)c3ccc(-c4cnc(N5CCOCC5)nc4)cc23)cc(OC)c1,-1,1,.,-57,7,.,.,

# Screening results as filed in PubChem BioAssay.
